# Laboratory results: ChEMBL document CHEMBL3856239, “Synthesis and Antiobesity Properties of 6-(4-Chlorophenyl)-3-(4-((3,3-difluoro-1-hydroxycyclobutyl)methoxy)-3-methoxyphenyl)thieno[3,2-d]pyrimidin-4(3H)-one (BMS-814580): A Highly Efficacious Melanin Concentrating Hormone Receptor 1 (MCHR1) Inhibitor” (J Med Chem, 2016)
# Key:
# [1] = Drug uptake in Sprague-Dawley rat brain assessed as parent compound level at 10 mg/kg, po measured after 8 hrs; type: ADME, organism-based; conditions: read-out: Drug uptake
# How it was run: (§1)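 Sprague-Dawley rats dosed orally once at 10 mg/kg as parent or glycinate prodrug (prodrug dose adjusted to parent), vehicle 0.5% Methocel/0.1% Tween 80/99.4% water; parent compound measured in brain 8 h post dose, n = 2.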
# [2] = Solubility of the compound in phosphate buffer at pH 6.4; type: physicochemical
# How it was run: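 Solubility of parent compounds and prodrugs measured in 50 mM phosphate buffer, pH 6.4.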
# [3] = Plasma concentration in Sprague-Dawley rat assessed as parent compound level at 10 mg/kg, po measured after 8 hrs; type: ADME, organism-based
# How it was run: (§2)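 SD rats given 10 mg/kg orally as parent or glycine prodrug (prodrug dose adjusted to parent), in 0.5% Methocel/0.1% Tween 80/99.4% water. Plasma and brain levels of parent measured 8 h post dose, n = 2; 0–8 h plasma AUC also determined.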
# [4] = AUC in Sprague-Dawley rat assessed as parent compound level at 10 mg/kg, po measured after 8 hrs; type: ADME, organism-based; design: dose 10 mg/kg, time < 8 hr, route oral; conditions: in vivo
# [5] = Displacement of [Phe13,125I]Tyr19]-MCH from human MCHR1 E4Q/A5T double mutant expressed in HEK293 cells by TopCount scintillation counting method; type: cell-based
# [6] = target: hERG (KCNH2) (Homo sapiens, UniProt Q12809); test: Inhibition of human ERG at 1 uM by patch clamp assay
# hERG (KCNH2), sequence (Q12809 whole entry): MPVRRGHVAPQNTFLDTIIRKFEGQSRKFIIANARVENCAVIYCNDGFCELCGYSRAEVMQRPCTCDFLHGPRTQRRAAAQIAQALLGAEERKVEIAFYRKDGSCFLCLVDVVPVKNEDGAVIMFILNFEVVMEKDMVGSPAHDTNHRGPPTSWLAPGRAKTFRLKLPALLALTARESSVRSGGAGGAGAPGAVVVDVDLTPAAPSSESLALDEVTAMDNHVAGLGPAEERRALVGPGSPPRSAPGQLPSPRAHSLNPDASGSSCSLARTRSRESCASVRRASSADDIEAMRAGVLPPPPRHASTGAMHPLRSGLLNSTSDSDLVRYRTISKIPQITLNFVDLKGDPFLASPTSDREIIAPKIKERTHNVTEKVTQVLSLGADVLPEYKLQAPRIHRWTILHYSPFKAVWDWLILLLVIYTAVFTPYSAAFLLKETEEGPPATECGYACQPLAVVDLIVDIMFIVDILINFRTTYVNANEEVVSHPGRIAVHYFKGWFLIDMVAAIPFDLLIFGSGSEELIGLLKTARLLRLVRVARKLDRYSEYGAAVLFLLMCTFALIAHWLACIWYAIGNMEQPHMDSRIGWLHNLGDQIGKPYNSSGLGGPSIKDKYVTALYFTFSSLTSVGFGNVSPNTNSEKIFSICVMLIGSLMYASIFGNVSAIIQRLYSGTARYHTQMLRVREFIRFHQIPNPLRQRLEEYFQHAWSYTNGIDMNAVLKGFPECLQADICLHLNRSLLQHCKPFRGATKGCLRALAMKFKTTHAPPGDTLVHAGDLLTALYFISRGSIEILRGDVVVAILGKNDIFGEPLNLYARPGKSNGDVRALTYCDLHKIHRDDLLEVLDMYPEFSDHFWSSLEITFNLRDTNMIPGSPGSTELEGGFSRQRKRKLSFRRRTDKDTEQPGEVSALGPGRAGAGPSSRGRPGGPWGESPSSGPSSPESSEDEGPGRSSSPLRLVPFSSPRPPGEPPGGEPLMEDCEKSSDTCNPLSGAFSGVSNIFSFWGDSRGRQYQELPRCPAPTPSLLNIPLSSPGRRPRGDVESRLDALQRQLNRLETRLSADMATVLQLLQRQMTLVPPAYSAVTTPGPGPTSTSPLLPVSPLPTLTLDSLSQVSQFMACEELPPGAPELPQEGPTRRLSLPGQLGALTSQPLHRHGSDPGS
# [7] = Drug level in Sprague-Dawley rat brain assessed as 6-(4-chlorophenyl)-3-(4-((3-hydroxyoxetan-3-yl)methoxy)-3-methoxyphenyl)thieno[3,2-d]pyrimidin-4(3H)-one level measured on day 4 post 20 hrs of last dosage; type: ADME, tissue-based; conditions: in vivo, read-out: Ct
# How it was run: (§3)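 Sub-chronic study in Sprague-Dawley rats: oral glycinate prodrug at 3, 10 and 30 mg/kg once daily for 4 days, vehicle 0.5% Methocel/0.1% Tween 80/99.4% water; parent compound measured in brain on day 4 at 20 h.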
# [8] = Plasma concentration in Sprague-Dawley rat assessed as 6-(4-chlorophenyl)-3-(4-((3-hydroxyoxetan-3-yl)methoxy)-3-methoxyphenyl)thieno[3,2-d]pyrimidin-4(3H)-one level measured on day 4 post 20 hrs of last dosage
# How it was run: (§4)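 SD rats dosed orally once daily for 4 days at 3, 10 and 30 mg/kg, as glycine prodrug in 0.5% Methocel/0.1% Tween 80 vehicle. Parent plasma and brain levels taken on day 4 at 20 h; n = 8. Biliary lesions examined.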
# [9] = system: Rattus norvegicus; test: Antiobesity activity in DIO Sprague-Dawley rat assessed as body weight loss at 10 mg/kg, po qd for 4 days; type: functional
# How it was run: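 Sprague-Dawley rats dosed orally once daily for 4 days at 3, 10 and 30 mg/kg (vehicle 0.5% Methocel/0.1% Tween 80/99.4% water), n = 8; body weight change from baseline versus vehicle-treated animals, value given for 10 mg/kg.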
# [10] = system: Rattus norvegicus; test: Antiobesity activity in DIO Sprague-Dawley rat model assessed as reduction in caloric intake at 10 mg/kg, po qd for 28 days relative to vehicle control; type: functional; design: scale not given: the % may be the effect or the level left
# [11] = system: Rattus norvegicus; test: Antiobesity activity in DIO Sprague-Dawley rat model assessed as reduction in body weight at 10 mg/kg, po qd for 28 days relative to vehicle control; type: functional; design: scale not given: the % may be the effect or the level left
# [12] = Plasma concentration in Sprague-Dawley rat assessed as 6-(4-chlorophenyl)-3-(4-((3,3-difluoro-1-hydroxycyclobutyl)methoxy)-3-methoxyphenyl)thieno[3,2-d]pyrimidin-4(3H)-one level measured on day 4 post 20 hrs of last dosage; how it was run: as §4
# [13] = Drug level in Sprague-Dawley rat brain assessed as 6-(4-chlorophenyl)-3-(4-((3,3-difluoro-1-hydroxycyclobutyl)methoxy)-3-methoxyphenyl)thieno[3,2-d]pyrimidin-4(3H)-one level measured on day 4 post 20 hrs of last dosage; type: ADME, tissue-based; conditions: in vivo, read-out: Ct; how it was run: as §3
# [14] = Ratio of drug level in brain to plasma in Sprague-Dawley rat at 10 mg/kg, po measured after 8 hrs; type: ADME, organism-based; conditions: brain and plasma, read-out: BPR; how it was run: as §2
# [15] = Protein binding in Sprague-Dawley rat plasma at 10 mg/kg, po qd for 4 days; type: ADME, organism-based; conditions: read-out: PPB
# [16] = Lipophilicity, log P of the compound at pH 7 by HPLC analysis; type: physicochemical; conditions: buffer
# How it was run: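 LogP determined by HPLC at pH 7.0.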
# [17] = system: Rattus norvegicus; test: Toxicity in Sprague-Dawley rat assessed as incidence of biliary lesions at 30 mg/kg, po for 4 days; type: organism-based; conditions: in vivo, 96 h; how it was run: as §4
# [18] = Metabolic stability in human liver microsomes assessed as compound remaining at 3 uM measured after 10 min; type: ADME; conditions: read-out: Stability
# How it was run: (§5)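 Test compound at 3.0 µM incubated with liver microsomes for 10 minutes; read-out is percent of parent remaining.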
# [19] = Metabolic stability in mouse liver microsomes assessed as compound remaining at 3 uM measured after 10 min; type: ADME; conditions: read-out: Stability; how it was run: as §5
# [20] = Metabolic stability in rat liver microsomes assessed as compound remaining at 3 uM measured after 10 min; type: ADME; conditions: read-out: Stability; how it was run: as §5
# [21] = Plasma concentration in Sprague-Dawley rat at 10 mg/kg, po measured after 8 hrs; type: ADME, organism-based; how it was run: as §2
# [22] = AUC in Sprague-Dawley rat at 10 mg/kg, po measured after 8 hrs; type: ADME, organism-based; design: time < 8 hr, dose 10 mg/kg, route oral; conditions: in vivo
# [23] = Drug uptake in Sprague-Dawley rat brain at 10 mg/kg, po measured after 8 hrs; type: ADME, organism-based; conditions: read-out: Drug uptake; how it was run: as §1
# [24] = Protein binding in rat plasma assessed as unbound fraction; type: ADME, cell-free
# How it was run: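 Plasma protein binding reported as % free drug in rat, DIO rat, dog, cynomolgus monkey, rabbit and human plasma.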
SMILES,concentration at 8 h [1] [nM],solubility [2] [µg/mL],concentration at 8 h [3] [nM],fraction unbound at 96 h [15],logP [16],"remaining at 10 min, 3 µM [18] [%]","remaining at 10 min, 3 µM [20] [%]",Ki [5] [nM],other results
COc1cc(-n2cnc3cc(-c4ccc(Cl)cc4)sc3c2=O)ccc1OCC1(OC(=O)CN)CCC1,< 3,< 1,15,,,,,,AUC [4]: 1.3 µM·h
COc1cc(-n2cnc3cc(-c4ccc(Cl)cc4)sc3c2=O)ccc1OCCN1CCCC1,,,,,,,,2.9 to 3.8,
COc1cc(-n2cnc3cc(-c4ccc(Cl)cc4)sc3c2=O)ccc1OCC(C)(C)OP(=O)(O)O,,< 1,,,,,,,
COc1cc(-n2cnc3cc(-c4ccc(Cl)cc4)sc3c2=O)ccc1OC[C@@H](C)O,,,,,,,,9.5,inhibition at 1 µM [6]: 43.8%
Cc1c(C(=O)NN2CCCCC2)nn(-c2ccc(Cl)cc2Cl)c1-c1ccc(Cl)cc1 [RIMONABANT],,,,,,,,,Activity [10]: 27%; Activity [11]: 8.5%
COc1cc(-n2cnc3cc(-c4ccc(Cl)cc4)sc3c2=O)ccc1OCC1(OC(=O)CN)CC(F)(F)C1,11300,< 1,4500,,,,,,concentration [12]: 12800 nM; concentration [13]: 7960 nM; Kp at 8 h [14]: 2.5; AUC [4]: 38.1 µM·h; Activity [9]: 6.4%
COc1cc(-n2cnc3cc(-c4ccc(Cl)cc4)sc3c2=O)ccc1OCC1(OC(=O)CN)CC1,< 3,,113,,,,,,AUC [4]: 5.9 µM·h

# Continued, in another order:
concentration at 8 h [1] [nM],solubility [2] [µg/mL],concentration at 8 h [3] [nM],fraction unbound at 96 h [15],logP [16],"remaining at 10 min, 3 µM [18] [%]","remaining at 10 min, 3 µM [20] [%]",SMILES,Ki [5] [nM],other results
1130,,1160,,,,,COc1cc(-n2cnc3cc(-c4ccc(Cl)cc4)sc3c2=O)ccc1OCC1(OC(=O)CN)COC1,,concentration [7]: < 3 nM; concentration [8]: 37 nM; AUC [4]: 34.9 µM·h; Activity [9]: 0%
,< 1,,< 0.02,3.8,100,47,COc1cc(-n2cnc3cc(-c4ccc(Cl)cc4)sc3c2=O)ccc1OCC1(O)COC1,8.7,"Activity [17]: 40%; remaining at 10 min, 3 µM [19]: 100%"
,< 1,,< 0.02,4.7,,24,COc1cc(-n2cnc3cc(-c4ccc(Cl)cc4)sc3c2=O)ccc1OCC1(O)CCC1,9.8,concentration at 8 h [21]: 6 nM; AUC at 8 h [22]: 0.2 µM·h; concentration at 8 h [23]: < 3 nM
7800,< 1,3530,,4.5,100,98,COc1cc(-n2cnc3cc(-c4ccc(Cl)cc4)sc3c2=O)ccc1OCC(C)(C)O,,"Fu [24]: 0.8%; remaining at 10 min, 3 µM [19]: 90%"
,< 1,,< 0.02,4.1,94,61,COc1cc(-n2cnc3cc(-c4ccc(Cl)cc4)sc3c2=O)ccc1OCC1(O)CC1,17.5,"remaining at 10 min, 3 µM [19]: 99%"
,< 1,,< 0.02,4.2,87,27,COc1cc(-n2cnc3cc(-c4ccc(Cl)cc4)sc3c2=O)ccc1OCC1(O)CCOCC1,11.2,"concentration at 8 h [21]: 29 nM; AUC at 8 h [22]: 0.4 µM·h; concentration at 8 h [23]: < 3 nM; remaining at 10 min, 3 µM [19]: 98%"
,< 1,,< 0.02,4.7,73,14,COc1cc(-n2cnc3cc(-c4ccc(Cl)cc4)sc3c2=O)ccc1OCC1(O)CCCC1,11.9,
